Experimental data as given in ChEMBL document CHEMBL1667769, “Sodium [2'-[(cyclopropanecarbonyl-ethyl-amino)-methyl]-4'-(6-ethoxy-pyridin-3-yl)-6-methoxy-biphenyl-3-yl]-acetate (AM432): a potent, selective prostaglandin D2 receptor antagonist” (Bioorg Med Chem Lett, 2011).
Calls of active or inactive are those of the source. No cut-off for these calls is given here.

Columns and labels:
[1] = biological target: T1, Prostaglandin D2 receptor 2 (Homo sapiens, UniProt Q9Y5Y4); test: Displacement of [3H]PGD2 from human CRTh2 receptor expressed in 293 cells by liquid scintillation counting in presence of 0.2 % HSA; assay type: cell-based, HEK293
T1 sequence (Q9Y5Y4 whole entry): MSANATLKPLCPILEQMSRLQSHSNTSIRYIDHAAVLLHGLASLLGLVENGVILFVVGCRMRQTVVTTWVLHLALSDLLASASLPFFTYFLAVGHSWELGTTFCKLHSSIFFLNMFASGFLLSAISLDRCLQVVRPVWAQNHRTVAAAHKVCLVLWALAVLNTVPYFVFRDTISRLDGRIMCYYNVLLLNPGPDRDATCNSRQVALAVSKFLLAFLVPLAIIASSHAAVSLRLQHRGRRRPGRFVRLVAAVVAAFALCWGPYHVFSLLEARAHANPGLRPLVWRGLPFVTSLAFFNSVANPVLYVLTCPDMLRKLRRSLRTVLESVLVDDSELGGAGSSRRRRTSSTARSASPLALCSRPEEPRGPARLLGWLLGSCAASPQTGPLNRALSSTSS
How it was run: (§1)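 Membranes from 293 cells stably expressing human DP₂ incubated with [³H]-PGD₂ and increasing compound concentrations. Membranes harvested and washed; bound [³H]-PGD₂ counted. IC₅₀ taken as concentration giving 50% inhibition of binding. Run without and with 0.2% human serum albumin. Values averaged from three experiments (five for the lead).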

Cytochrome P450 2D6 = Cytochrome P450 2D6 (Homo sapiens, UniProt P10635); test: Inhibition of human CYP2D6; assay type: ADME
Chain of Cytochrome P450 2D6 (P10635 whole entry): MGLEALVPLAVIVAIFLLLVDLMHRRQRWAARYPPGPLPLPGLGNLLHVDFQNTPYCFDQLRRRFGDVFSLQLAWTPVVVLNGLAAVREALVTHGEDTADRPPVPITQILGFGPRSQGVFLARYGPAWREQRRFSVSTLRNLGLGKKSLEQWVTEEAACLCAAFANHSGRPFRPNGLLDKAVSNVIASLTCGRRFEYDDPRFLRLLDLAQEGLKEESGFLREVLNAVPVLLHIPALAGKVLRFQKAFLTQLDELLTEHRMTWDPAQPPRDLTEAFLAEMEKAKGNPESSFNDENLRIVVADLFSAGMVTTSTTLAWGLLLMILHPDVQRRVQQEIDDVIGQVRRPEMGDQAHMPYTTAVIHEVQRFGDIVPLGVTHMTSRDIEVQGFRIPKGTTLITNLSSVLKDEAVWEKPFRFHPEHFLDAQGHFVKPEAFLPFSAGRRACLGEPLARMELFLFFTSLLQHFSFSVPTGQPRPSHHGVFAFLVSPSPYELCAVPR

Prostacyclin receptor = Prostacyclin receptor (Homo sapiens, UniProt P43119); test: Displacement of [3H]iloprost from IP receptor in human 293 cell membrane; assay type: cell membranes
How it was run: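 Human IP binding using hIP/293 membranes and ³H-iloprost.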

[2] = biological target: T2, Prostaglandin G/H synthase 2 (Homo sapiens, UniProt P35354); test: Inhibition of COX-2
T2 sequence (P35354 whole entry): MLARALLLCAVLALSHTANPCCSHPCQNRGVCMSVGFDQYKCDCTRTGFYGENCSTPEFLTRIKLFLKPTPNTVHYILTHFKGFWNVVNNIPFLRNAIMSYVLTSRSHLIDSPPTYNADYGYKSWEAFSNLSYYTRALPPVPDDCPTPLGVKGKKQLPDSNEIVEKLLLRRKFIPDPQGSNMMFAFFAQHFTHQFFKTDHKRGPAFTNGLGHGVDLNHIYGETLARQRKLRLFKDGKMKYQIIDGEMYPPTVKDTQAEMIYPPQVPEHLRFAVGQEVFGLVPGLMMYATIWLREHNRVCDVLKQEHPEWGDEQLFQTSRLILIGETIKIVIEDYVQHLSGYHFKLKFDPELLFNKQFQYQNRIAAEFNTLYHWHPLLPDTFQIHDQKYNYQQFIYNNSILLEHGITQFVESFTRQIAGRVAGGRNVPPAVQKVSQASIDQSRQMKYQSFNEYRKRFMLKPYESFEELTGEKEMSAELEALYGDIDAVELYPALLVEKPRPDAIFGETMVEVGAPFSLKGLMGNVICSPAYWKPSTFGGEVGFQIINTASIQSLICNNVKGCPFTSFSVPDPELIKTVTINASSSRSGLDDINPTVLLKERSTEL

[3] = biological target: Prostaglandin G/H synthase 1 (Homo sapiens, UniProt P23219); test: Inhibition of COX-1
Chain of Prostaglandin G/H synthase 1 (P23219 whole entry): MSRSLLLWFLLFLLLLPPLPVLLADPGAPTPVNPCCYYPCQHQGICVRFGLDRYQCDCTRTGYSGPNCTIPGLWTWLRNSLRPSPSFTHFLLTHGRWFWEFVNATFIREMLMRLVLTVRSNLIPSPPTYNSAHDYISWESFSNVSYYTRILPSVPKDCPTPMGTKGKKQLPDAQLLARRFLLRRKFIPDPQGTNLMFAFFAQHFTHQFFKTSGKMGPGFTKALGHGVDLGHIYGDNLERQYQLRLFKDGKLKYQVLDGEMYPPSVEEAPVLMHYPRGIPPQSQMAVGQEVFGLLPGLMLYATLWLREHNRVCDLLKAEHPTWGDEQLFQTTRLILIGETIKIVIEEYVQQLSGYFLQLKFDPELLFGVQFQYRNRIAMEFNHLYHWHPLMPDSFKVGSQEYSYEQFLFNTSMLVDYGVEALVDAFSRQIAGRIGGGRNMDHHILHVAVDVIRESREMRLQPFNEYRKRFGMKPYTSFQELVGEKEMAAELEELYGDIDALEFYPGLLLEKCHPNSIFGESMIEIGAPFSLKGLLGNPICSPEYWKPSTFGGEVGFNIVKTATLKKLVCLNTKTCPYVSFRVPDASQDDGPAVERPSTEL

Canis familiaris = test: AUC in dog at 2.5 mg/kg, po or 2 mg/kg, iv; details: in vivo
Mus musculus [4] = test: Antiinflammatory activity against cigarette smoke-induced lung inflammation in BALB/c mouse assessed as reduction in bronchoalveolar lavage fluid neutrophils at 10 mg/kg, po for 2 days; assay type: functional, organism-based; parameters: dose 10 mg/kg
How it was run: (§2)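 Mice exposed to cigarette smoke. Oral dosing at 10 or 50 mg/kg, or 0.5% methylcellulose vehicle, on days −1 through 2. On day 3, euthanized by isoflurane inhalation, then bronchoalveolar lavage with differential counts of neutrophils, lymphocytes and macrophages.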

Mus musculus [5] = test: Antiinflammatory activity against cigarette smoke-induced lung inflammation in BALB/c mouse assessed as reduction in bronchoalveolar lavage fluid lymphocytes at 10 mg/kg, po for 2 days; assay type: functional, organism-based; parameters: dose 10 mg/kg; how it was run: as §2
Cytochrome P450 2C19 = Cytochrome P450 2C19 (Homo sapiens, UniProt P33261); test: Inhibition of human CYP2C19; assay type: ADME
Chain of Cytochrome P450 2C19 (P33261 whole entry): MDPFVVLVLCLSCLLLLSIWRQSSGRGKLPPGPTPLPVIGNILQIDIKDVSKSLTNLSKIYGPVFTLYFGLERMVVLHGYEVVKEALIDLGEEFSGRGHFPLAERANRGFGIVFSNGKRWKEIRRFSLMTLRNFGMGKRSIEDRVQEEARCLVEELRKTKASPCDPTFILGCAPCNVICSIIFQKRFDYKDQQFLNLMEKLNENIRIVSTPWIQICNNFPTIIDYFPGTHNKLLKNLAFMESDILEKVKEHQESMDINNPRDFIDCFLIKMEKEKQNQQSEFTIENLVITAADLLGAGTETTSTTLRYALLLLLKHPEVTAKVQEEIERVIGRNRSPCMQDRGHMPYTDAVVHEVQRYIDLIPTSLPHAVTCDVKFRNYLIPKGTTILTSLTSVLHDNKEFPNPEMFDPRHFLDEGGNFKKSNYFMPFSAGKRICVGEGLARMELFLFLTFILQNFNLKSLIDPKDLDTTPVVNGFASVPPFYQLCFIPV

[6] = biological target: T3, Prostaglandin D2 receptor (Homo sapiens, UniProt Q13258); test: Displacement of [3H]PGD2 from DP1 in human platelet membrane; assay type: cell membranes
T3 sequence (Q13258 whole entry): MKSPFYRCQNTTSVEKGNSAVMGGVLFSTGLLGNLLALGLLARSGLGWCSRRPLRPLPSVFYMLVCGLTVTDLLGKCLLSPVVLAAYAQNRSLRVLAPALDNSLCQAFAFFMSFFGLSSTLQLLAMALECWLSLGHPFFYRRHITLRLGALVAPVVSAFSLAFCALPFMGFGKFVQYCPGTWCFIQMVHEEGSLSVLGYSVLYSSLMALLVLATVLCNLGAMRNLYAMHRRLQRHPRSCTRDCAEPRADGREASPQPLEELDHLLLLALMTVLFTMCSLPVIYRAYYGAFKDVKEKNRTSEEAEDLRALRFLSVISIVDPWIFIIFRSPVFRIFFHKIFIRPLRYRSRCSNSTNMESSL
How it was run: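 Human DP₁ binding using ³H-PGD₂ and human platelet membranes.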

Thromboxane A2 receptor = biological target: T4, Thromboxane A2 receptor (Homo sapiens, UniProt P21731); test: Displacement of [3H]SQ-29548 from TP receptor in human platelet membrane; assay type: cell membranes
T4 sequence (P21731 whole entry): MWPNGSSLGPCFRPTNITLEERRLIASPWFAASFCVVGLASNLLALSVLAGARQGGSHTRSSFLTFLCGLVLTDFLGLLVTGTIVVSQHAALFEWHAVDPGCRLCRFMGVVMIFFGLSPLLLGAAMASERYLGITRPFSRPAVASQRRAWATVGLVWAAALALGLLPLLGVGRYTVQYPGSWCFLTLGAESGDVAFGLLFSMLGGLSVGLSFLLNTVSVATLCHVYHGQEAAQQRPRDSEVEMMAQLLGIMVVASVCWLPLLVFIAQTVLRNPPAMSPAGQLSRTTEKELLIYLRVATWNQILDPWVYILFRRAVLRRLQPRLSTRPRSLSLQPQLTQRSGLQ
How it was run: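 Human TP binding using human platelet membranes and ³H-SQ-29548.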

Mus musculus [7] = test: Antiallergic activity in BALB/c mouse assessed as reduction in ovalbumin-induced increase in nasal sneezes at 10 mg/kg, po administered 21 to 25 days after ovalbumin challenge followed by intranasal ovalbumin challenge measured for 8 mins of post dose; assay type: functional, organism-based; parameters: dose 10 mg/kg
hERG (KCNH2) = hERG (KCNH2) (Homo sapiens, UniProt Q12809); test: Inhibition of human ERG at 10 uM by patch-clamp analysis
Chain of hERG (KCNH2) (Q12809 whole entry): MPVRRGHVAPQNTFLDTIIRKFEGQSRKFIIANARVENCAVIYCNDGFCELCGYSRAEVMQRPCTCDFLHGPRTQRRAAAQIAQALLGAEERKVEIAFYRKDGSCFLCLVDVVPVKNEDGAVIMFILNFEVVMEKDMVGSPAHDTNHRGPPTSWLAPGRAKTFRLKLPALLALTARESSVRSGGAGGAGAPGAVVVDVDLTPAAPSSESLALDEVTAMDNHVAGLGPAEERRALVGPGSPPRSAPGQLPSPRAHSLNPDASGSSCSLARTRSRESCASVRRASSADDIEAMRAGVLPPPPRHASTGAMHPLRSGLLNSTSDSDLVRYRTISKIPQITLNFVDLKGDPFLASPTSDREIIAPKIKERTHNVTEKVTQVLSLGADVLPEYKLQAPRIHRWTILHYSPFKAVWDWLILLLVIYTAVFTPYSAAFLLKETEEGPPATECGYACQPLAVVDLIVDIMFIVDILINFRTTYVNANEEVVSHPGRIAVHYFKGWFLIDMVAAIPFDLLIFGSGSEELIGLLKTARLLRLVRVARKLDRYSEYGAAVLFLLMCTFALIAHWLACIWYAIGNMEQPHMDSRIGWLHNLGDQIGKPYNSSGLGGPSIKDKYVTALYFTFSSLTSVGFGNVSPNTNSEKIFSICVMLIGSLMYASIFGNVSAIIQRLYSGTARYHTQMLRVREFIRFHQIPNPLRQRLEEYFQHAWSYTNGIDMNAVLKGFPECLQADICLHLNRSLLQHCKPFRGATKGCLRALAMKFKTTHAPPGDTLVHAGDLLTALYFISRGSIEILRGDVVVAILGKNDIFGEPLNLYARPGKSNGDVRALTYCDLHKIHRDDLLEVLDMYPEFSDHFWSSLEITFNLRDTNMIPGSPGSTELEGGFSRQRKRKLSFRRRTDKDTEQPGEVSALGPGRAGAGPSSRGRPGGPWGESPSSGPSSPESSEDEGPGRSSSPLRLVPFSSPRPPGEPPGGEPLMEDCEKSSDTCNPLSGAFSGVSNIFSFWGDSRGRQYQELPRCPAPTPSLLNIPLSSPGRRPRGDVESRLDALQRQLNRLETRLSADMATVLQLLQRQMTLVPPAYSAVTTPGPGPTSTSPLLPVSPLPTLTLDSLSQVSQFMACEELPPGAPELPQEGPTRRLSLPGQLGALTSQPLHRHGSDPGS

Cytochrome P450 3A4 = Cytochrome P450 3A4 (Homo sapiens, UniProt P08684); test: Inhibition of human CYP3A4; assay type: ADME
Chain of Cytochrome P450 3A4 (P08684 whole entry): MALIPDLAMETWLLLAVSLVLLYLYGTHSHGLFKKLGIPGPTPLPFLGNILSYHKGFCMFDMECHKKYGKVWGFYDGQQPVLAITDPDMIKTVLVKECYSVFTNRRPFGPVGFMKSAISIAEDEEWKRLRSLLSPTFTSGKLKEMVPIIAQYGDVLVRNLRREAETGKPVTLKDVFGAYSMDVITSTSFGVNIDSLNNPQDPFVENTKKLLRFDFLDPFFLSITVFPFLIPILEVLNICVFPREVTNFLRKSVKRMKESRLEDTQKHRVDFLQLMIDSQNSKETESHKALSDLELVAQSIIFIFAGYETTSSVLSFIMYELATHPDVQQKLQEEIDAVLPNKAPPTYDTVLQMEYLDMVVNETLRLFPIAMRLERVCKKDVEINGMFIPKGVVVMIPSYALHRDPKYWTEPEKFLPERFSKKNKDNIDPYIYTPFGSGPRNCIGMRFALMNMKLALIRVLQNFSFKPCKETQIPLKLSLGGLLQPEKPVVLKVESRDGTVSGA

Mus musculus [8] = test: Antiinflammatory activity against cigarette smoke-induced lung inflammation in BALB/c mouse assessed as reduction in bronchoalveolar lavage fluid macrophages at 10 mg/kg, po for 2 days; assay type: functional, organism-based; parameters: dose 10 mg/kg; how it was run: as §2
[9] = biological target: T1, Prostaglandin D2 receptor 2; test: Displacement of [3H]PGD2 from human CRTh2 receptor expressed in 293 cells by liquid scintillation counting; assay type: cell-based, HEK293; how it was run: as §1
Cytochrome P450 2C9 = Cytochrome P450 2C9 (Homo sapiens, UniProt P11712); test: Inhibition of human CYP2C9; assay type: ADME
Chain of Cytochrome P450 2C9 (P11712 whole entry): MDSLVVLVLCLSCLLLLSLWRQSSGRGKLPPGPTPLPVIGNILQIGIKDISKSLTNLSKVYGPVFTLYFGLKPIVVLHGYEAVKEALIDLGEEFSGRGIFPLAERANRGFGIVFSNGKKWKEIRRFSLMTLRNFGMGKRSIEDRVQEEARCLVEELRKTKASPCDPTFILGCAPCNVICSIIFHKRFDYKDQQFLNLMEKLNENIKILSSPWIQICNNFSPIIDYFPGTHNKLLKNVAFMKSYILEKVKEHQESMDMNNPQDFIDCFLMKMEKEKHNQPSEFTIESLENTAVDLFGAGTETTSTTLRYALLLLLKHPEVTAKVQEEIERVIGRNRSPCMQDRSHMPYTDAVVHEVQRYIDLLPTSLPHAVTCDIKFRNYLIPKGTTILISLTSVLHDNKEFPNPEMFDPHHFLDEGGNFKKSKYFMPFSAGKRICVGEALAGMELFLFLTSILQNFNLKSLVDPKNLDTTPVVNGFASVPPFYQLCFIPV

Cytochrome P450 1A2 = biological target: T5, Cytochrome P450 1A2 (Homo sapiens, UniProt P05177); test: Inhibition of human CYP1A2; assay type: ADME
T5 sequence (P05177 whole entry): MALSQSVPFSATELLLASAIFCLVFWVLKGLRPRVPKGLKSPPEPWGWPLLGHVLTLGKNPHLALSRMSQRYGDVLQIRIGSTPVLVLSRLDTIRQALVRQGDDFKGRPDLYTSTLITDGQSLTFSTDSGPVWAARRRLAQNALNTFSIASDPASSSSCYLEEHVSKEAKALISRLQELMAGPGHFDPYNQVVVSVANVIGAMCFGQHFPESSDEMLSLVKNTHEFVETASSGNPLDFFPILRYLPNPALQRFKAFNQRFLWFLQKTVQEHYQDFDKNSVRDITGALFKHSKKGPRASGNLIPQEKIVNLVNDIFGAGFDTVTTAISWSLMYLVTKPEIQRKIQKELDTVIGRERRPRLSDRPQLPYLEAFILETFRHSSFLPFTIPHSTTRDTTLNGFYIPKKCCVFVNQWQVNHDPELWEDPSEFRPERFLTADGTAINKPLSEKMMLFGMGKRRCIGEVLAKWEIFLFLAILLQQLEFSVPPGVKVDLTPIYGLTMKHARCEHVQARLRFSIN

[10] = biological target: Peroxisome proliferator-activated receptor delta (Homo sapiens, UniProt Q03181); test: Inhibition of PPAR beta
Chain of Peroxisome proliferator-activated receptor delta (Q03181 whole entry, looked up): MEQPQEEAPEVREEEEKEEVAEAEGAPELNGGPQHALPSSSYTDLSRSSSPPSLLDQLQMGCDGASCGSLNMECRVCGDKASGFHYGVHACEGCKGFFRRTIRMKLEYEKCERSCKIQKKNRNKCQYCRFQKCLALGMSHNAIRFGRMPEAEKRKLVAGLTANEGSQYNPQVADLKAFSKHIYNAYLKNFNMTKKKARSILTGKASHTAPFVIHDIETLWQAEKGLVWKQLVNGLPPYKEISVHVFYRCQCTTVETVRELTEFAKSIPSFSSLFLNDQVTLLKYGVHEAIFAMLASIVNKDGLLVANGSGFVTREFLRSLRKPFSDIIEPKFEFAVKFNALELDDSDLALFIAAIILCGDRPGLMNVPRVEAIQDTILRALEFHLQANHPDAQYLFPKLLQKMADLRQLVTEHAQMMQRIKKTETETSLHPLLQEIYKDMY

Mus musculus [11] = test: Antiinflammatory activity against cigarette smoke-induced lung inflammation in BALB/c mouse assessed as reduction in bronchoalveolar lavage fluid lymphocytes at 50 mg/kg, po for 2 days; assay type: functional, organism-based; parameters: dose 50 mg/kg; how it was run: as §2
Mus musculus [12] = test: Antiallergic activity in BALB/c mouse assessed as reduction in ovalbumin-induced increase in nasal rubs at 10 mg/kg, po administered 21 to 25 days after ovalbumin challenge followed by intranasal ovalbumin challenge measured for 8 mins of post dose; assay type: functional, organism-based; parameters: dose 10 mg/kg
[13] = Cmax in dog at 2.5 mg/kg, po or 2 mg/kg, iv; details: in vivo
[14] = Clearance in dog at 2.5 mg/kg, po or 2 mg/kg, iv; details: in vivo
[15] = biological target: T6, Peroxisome proliferator-activated receptor alpha (Homo sapiens, UniProt Q07869); test: Inhibition of PPAR alpha
T6 sequence (Q07869 whole entry): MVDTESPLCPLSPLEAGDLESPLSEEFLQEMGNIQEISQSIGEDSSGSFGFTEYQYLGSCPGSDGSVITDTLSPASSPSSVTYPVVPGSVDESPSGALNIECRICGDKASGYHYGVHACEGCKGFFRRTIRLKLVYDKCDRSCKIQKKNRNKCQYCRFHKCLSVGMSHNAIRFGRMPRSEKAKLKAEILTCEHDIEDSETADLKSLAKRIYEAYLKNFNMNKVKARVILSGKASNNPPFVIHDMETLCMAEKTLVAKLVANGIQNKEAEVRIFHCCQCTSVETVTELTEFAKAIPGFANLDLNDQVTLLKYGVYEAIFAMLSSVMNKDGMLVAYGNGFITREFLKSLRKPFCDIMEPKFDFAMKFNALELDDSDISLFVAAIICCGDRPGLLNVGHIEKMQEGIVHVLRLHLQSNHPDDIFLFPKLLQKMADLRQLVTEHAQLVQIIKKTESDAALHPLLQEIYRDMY

[16] = biological target: Peroxisome proliferator-activated receptor gamma (Homo sapiens, UniProt P37231); test: Inhibition of PPAR gamma
Chain of Peroxisome proliferator-activated receptor gamma (P37231 whole entry, looked up): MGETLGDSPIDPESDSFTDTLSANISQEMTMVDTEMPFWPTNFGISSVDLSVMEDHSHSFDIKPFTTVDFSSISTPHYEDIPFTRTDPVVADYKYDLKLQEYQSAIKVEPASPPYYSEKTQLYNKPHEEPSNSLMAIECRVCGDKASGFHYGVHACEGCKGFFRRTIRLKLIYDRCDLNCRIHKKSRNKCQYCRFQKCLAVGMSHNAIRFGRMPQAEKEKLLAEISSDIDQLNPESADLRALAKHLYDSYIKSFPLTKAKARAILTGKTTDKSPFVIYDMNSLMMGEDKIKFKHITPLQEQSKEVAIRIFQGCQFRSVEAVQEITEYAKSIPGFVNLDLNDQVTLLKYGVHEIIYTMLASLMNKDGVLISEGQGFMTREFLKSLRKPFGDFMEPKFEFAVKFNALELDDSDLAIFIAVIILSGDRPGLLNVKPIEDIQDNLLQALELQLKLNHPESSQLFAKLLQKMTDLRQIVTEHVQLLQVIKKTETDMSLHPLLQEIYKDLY

Mus musculus [17] = test: Antiinflammatory activity against cigarette smoke-induced lung inflammation in BALB/c mouse assessed as reduction in bronchoalveolar lavage fluid macrophages at 50 mg/kg, po for 2 days; assay type: functional, organism-based; parameters: dose 50 mg/kg; how it was run: as §2
[18] = Half life in dog at 2.5 mg/kg, po or 2 mg/kg, iv; details: in vivo
Mus musculus [19] = test: Antiinflammatory activity against cigarette smoke-induced lung inflammation in BALB/c mouse assessed as reduction in bronchoalveolar lavage fluid neutrophils at 50 mg/kg, po for 2 days; assay type: functional, organism-based; parameters: dose 50 mg/kg; how it was run: as §2

SMILES: CCOc1ccc(-c2ccc(-c3cc(CC(=O)[O-])ccc3OC)c(CN(CC)C(=O)C3CC3)c2)cn1.[Na+]
- IC50 [1]: 31 nM
- IC50 (Cytochrome P450 2D6): > 50000 nM
- IC50 (Prostacyclin receptor): > 100000 nM
- IC50 [2]: > 100000 nM
- IC50 [3]: > 100000 nM
- AUC (Canis familiaris): 87 µg/mL
- Activity (Mus musculus [4]): Active
- Activity (Mus musculus [5]): inactive
- IC50 (Cytochrome P450 2C19): > 50000 nM
- IC50 [6]: 26700 nM
- IC50 (Thromboxane A2 receptor): > 100000 nM
- Activity (Mus musculus [7]): Active
- inhibition at 10 µM (hERG (KCNH2)): 11%
- IC50 (Cytochrome P450 3A4): > 50000 nM
- Activity (Mus musculus [8]): inactive
- IC50 [9]: 6 nM
- IC50 (Cytochrome P450 2C9): > 50000 nM
- IC50 (Cytochrome P450 1A2): > 50000 nM
- IC50 [10]: > 250000 nM
- Activity (Mus musculus [11]): Active
- Activity (Mus musculus [12]): Active
- Cmax [13]: 30 µM
- clearance [14]: 0.5 mL/min/kg
- IC50 [15]: > 250000 nM
- IC50 [16]: > 250000 nM
- Activity (Mus musculus [17]): Active
- half-life [18]: 6 h
- Activity (Mus musculus [19]): Active

SMILES: CCN(Cc1cc(NC(C)=O)ccc1-c1cc(CC(=O)O)ccc1OC)C(=O)OCc1ccccc1
- IC50 [1]: 60 nM
- IC50 [9]: 7 nM

SMILES: CCN(Cc1cc(-c2ncc(OC)cn2)ccc1-c1cc(CC(=O)O)ccc1OC)C(=O)C1CC1
- IC50 [1]: 107 nM
- IC50 [9]: 27 nM

SMILES: CCN(Cc1cc(C(C)(C)O)ccc1-c1cc(CC(=O)O)ccc1OC)C(=O)OCc1ccccc1
- IC50 [1]: 24 nM
- IC50 [9]: 12 nM

SMILES: CCN(Cc1cc(F)ccc1-c1cc(CC(=O)O)ccc1OC)C(=O)OCc1ccccc1
- IC50 [1]: 9 nM
- IC50 [9]: 1 nM
